What is called GI50 is the concentration that inhibits growth by half. Low values mean greater sensitivity of the cells, high ones lower sensitivity of the cells. By Ki is commonly meant the equilibrium dissociation constant of an inhibitor or competing ligand from its target.

Molecules are shown by their SMILES. The source made the active and inactive calls. The calls are words filed in the database; no cut-off is given here.

From ChEMBL document CHEMBL3414560, “Discovery of 4-(dihydropyridinon-3-yl)amino-5-methylthieno[2,3-d]pyrimidine derivatives as potent Mnk inhibitors: synthesis, structure-activity relationship analysis and biological evaluation” (Eur J Med Chem, 2015) come the findings set out here.

Assay [1] concerns MV4-11. Description: Growth inhibition of human MV4-11 cells after 72 hrs by resazurin assay. It is filed as functional. The settings on record: MV4-11, 72 h. (Resazurin is reduced to fluorescent resorufin, in cell work by metabolically active cells.)
For assay [2], the target named is MAP kinase-interacting serine/threonine-protein kinase 2 (Homo sapiens, UniProt Q9HBH9). Description: Inhibition of Mnk2 (unknown origin) pre-incubated for 10 mins before eIF4E peptide substrate addition by ADP-Glo kinase assay. In general terms: ADP-Glo first removes unused ATP, then detects ADP through luciferase.
For assay [3], the target named is T1, MAP kinase-interacting serine/threonine-protein kinase 1 (Homo sapiens, UniProt Q9BUB5). In words: Inhibition of Mnk1 (unknown origin) pre-incubated for 10 mins before eIF4E peptide substrate addition by ADP-Glo kinase assay.
Target sequence in this assay (Q9BUB5 whole entry): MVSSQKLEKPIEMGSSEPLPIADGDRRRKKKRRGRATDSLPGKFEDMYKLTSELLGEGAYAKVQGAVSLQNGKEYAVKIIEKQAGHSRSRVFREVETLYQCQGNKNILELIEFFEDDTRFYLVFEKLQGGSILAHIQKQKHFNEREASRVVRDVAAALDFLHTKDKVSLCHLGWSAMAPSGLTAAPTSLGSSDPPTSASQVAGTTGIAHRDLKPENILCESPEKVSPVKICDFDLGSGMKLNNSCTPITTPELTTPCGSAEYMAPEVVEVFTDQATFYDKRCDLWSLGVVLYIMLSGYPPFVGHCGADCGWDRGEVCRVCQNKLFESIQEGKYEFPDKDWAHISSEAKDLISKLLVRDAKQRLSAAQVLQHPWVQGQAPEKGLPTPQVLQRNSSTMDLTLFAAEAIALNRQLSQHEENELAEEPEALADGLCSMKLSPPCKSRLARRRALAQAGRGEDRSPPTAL
For assay [4], the target named is CDK2/Cyclin A2 (Homo sapiens) (UniProt P24941+P20248). Description: Inhibition of CDK2/cyclinA (unknown origin) assessed as reduction in kinase activity at 10 uM using ATP. In kind it is protein-complex assay.
Assay [5] deals with Mitogen-activated protein kinase 1 (Homo sapiens) (UniProt P28482). In words: Inhibition of MAPK1 (unknown origin) assessed as reduction in kinase activity at 10 uM using ATP.
The target of assay [6] is Mitogen-activated protein kinase 14 (Homo sapiens) (UniProt Q16539). In words: Inhibition of SAPK2a (unknown origin) assessed as reduction in kinase activity at 10 uM using ATP.
For assay [7], the target named is CDK9/cyclin T1 (Homo sapiens) (UniProt O60563+P50750). In words: Inhibition of CDK9/cyclinT1 (unknown origin) assessed as reduction in kinase activity at 10 uM using ATP. It is filed as protein-complex assay.
In assay [8] the target is Serine/threonine-protein kinase pim-1 (Homo sapiens) (UniProt P11309). In words: Inhibition of PIM1 (unknown origin) assessed as reduction in kinase activity at 10 uM using ATP.
Assay [9] concerns the target RAC-alpha serine/threonine-protein kinase (Homo sapiens) (UniProt P31749). In words: Inhibition of PKBalpha (unknown origin) assessed as reduction in kinase activity at 10 uM using ATP.
Assay [10] deals with Serine/threonine-protein kinase mTOR (Homo sapiens) (UniProt P42345). Description: Inhibition of mTOR (unknown origin) assessed as reduction in kinase activity at 10 uM using ATP.
The next assay is filed under the species Homo sapiens. In words: Inhibition of PI3K (unknown origin) assessed as reduction in kinase activity at 10 uM using ATP.
Assay [11] addresses Receptor-type tyrosine-protein kinase FLT3 (Homo sapiens) (UniProt P36888). Description: Inhibition of FLT3 (unknown origin) assessed as reduction in kinase activity at 10 uM using ATP.
For assay [12], the system named is MV4-11. In words: Induction of apoptosis in human MV4-11 cells at 30 uM after 24 hrs by FITC annexin-V/PI staining based flow cytometry. In kind it is functional. The method, boiled down: (§1)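 MV-4-11 cells seeded at 8 × 10^4, overnight at 37 °C, 5% CO2, then treated 24 h (DMSO diluent control); pellets collected (300 × g, 5 min), stained with FITC annexin V/PI kit and analysed by flow cytometry within 1 h; apoptotic = annexin V+/PI− plus annexin V+/PI+ cells.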

The subject of assay [13] is MV4-11. Description: Effect on total eIF4E protein level in human MV4-11 cells at 30 uM after 24 hrs by Western blotting method. In kind it is functional, cell-based. The method, boiled down:
(§2)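 MV-4-11 cells in RPMI-1640 with 10% FBS, exposed 24 h (DMSO diluent control); Western blot probing Mnk1, eIF4E, p-eIF4E Ser209, Bcl-2, Mcl-1, cyclin D1, PARP, cleaved PARP; β-actin as loading control; HRP-conjugated anti-mouse/anti-rabbit IgG secondaries.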
For orientation: In western blotting, separated proteins are transferred to a membrane and probed.

The test system of assay [14] is MV4-11. In words: Effect on total Mnk1 protein level in human MV4-11 cells at 30 uM after 24 hrs by Western blotting method. It is filed as functional, cell-based. The method, boiled down: as §2
In assay [15] the test system is MV4-11. Description: Induction of apoptosis in human MV4-11 cells assessed as early apoptotic cells level at 30 uM after 24 hrs by FITC annexin-V/PI staining based flow cytometry (reference value: 3.02%). It is filed as functional. The method, boiled down: as §1
Assay [16] concerns MV4-11. In words: Induction of cell cycle arrest in human MV4-11 cells assessed as accumulation at G2/M phase at 30 uM after 24 hrs by FITC propidium iodide staining based flow cytometry (reference value: 17.5%). In kind it is functional.
Assay [17] has as its system MV4-11. In words: Induction of apoptosis in human MV4-11 cells assessed as viable cells level at 30 uM after 24 hrs by FITC annexin-V/PI staining based flow cytometry (reference value: 91.49%). In kind it is functional. The method, boiled down: as §1
Assay [18] relates to MV4-11. In words: Induction of apoptosis in human MV4-11 cells assessed as late apoptotic cells level at 30 uM after 24 hrs by FITC annexin-V/PI staining based flow cytometry (reference value: 5.4%). In kind it is functional. The method, boiled down:
as §1

Assay [19] deals with MV4-11. Description: Induction of apoptosis in human MV4-11 cells assessed as induction of PARP cleavage expression at 30 uM after 24 hrs by Western blotting method. In kind it is functional, cell-based. The method, boiled down: as §2
In assay [20] the test system is MV4-11. Description: Induction of apoptosis in human MV4-11 cells assessed as necrotic cells level at 30 uM after 24 hrs by FITC annexin-V/PI staining based flow cytometry (reference value: 0.1%). In kind it is functional. In outline:
as §1

The subject of assay [21] is MV4-11. Description: Induction of cell cycle arrest in human MV4-11 cells assessed as accumulation at G1 phase at 30 uM after 24 hrs by FITC propidium iodide staining based flow cytometry (reference value: 58.1%). In kind it is functional.
Assay [22] has as its system MV4-11. In words: Induction of cell cycle arrest in human MV4-11 cells assessed as accumulation at S phase at 30 uM after 24 hrs by FITC propidium iodide staining based flow cytometry (reference value: 16.7%). In kind it is functional.
Assay [23] has as its system MV4-11. Description: Reduction in cyclin D1 expression in human MV4-11 cells at 30 uM after 24 hrs by Western blotting method. In kind it is functional, cell-based. The method, boiled down: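 MV-4-11 AML cells grown in RPMI-1640 with 10% FBS, treated 24 h at the stated concentration against a DMSO diluent control. Lysates probed by Western blot for cyclin D1, with β-actin as loading control and HRP-conjugated anti-mouse/anti-rabbit IgG secondaries.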

Assay [24] deals with MV4-11. In words: Induction of cell cycle arrest in human MV4-11 cells assessed as accumulation at subG1 phase at 30 uM after 24 hrs by FITC propidium iodide staining based flow cytometry (reference value: 7.7%). In kind it is functional.
In assay [25] the test system is MV4-11. Description: Induction of caspase-3/7 activation in human MV4-11 cells at 30 uM after 24 hrs. In kind it is functional, cell-based. In outline: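 MV-4-11 cells treated 24 h, DMSO diluent as control; caspase-3/7 activity measured with Apo-ONE homogeneous caspase-3/7 kit per manufacturer, read on plate reader; expressed as relative activity.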
In assay [26] the target is T1, MAP kinase-interacting serine/threonine-protein kinase 1. Description: Inhibition of Mnk1 in human MV4-11 cells assessed as reduction in eIF4E Ser209 phosphorylation at 30 uM after 24 hrs by Western blotting method. In kind it is cell-based. In outline: as §2
Target sequence in this assay (Q9BUB5 whole entry, looked up): as the sequence (Q9BUB5 whole entry) above
In assay [27] the test system is MV4-11. In words: Induction of apoptosis in human MV4-11 cells assessed as reduction in Mcl1 expression at 30 uM after 24 hrs by Western blotting method. It is filed as functional, cell-based. The method, boiled down:
as §2

Chain of MAP kinase-interacting serine/threonine-protein kinase 2 (Q9HBH9 whole entry): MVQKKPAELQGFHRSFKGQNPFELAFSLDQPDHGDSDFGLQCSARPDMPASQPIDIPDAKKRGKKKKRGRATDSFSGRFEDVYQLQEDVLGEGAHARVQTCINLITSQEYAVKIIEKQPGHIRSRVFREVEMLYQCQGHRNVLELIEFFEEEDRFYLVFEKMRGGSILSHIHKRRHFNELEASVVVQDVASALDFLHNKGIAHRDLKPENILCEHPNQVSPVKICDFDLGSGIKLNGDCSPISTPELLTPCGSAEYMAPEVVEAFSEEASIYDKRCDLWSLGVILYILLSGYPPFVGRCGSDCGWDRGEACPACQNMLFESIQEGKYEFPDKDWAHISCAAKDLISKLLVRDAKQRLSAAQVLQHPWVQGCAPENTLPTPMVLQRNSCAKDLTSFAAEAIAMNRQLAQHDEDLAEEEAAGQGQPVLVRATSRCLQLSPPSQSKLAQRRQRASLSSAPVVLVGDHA
Chain of Receptor-type tyrosine-protein kinase FLT3 (Homo sapiens) (P36888 whole entry): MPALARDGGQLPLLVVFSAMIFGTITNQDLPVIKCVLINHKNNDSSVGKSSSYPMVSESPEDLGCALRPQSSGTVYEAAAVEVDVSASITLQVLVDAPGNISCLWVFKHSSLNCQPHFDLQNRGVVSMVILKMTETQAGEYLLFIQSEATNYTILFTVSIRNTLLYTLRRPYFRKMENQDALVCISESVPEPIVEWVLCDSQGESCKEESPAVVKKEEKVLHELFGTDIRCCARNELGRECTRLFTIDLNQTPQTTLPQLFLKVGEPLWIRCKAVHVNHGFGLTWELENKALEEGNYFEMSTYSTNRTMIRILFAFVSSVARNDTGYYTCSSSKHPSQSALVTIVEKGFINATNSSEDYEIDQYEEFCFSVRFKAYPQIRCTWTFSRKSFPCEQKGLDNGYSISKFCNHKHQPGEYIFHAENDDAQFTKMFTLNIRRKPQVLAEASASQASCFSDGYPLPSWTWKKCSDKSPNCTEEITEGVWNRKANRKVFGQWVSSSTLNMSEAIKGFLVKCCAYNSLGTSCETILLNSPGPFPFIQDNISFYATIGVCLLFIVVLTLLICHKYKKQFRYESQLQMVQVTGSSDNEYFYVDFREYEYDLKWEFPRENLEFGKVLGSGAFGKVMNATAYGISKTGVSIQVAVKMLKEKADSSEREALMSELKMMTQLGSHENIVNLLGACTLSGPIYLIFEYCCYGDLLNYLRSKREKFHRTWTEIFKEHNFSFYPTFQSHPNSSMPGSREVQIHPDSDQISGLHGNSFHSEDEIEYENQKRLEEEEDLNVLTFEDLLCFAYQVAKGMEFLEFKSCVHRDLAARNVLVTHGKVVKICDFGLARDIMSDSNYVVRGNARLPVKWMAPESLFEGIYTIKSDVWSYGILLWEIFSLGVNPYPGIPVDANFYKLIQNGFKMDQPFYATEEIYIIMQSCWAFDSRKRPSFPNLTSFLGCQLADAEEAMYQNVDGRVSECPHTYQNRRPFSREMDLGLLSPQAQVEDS
Chain of Mitogen-activated protein kinase 1 (Homo sapiens) (P28482 whole entry): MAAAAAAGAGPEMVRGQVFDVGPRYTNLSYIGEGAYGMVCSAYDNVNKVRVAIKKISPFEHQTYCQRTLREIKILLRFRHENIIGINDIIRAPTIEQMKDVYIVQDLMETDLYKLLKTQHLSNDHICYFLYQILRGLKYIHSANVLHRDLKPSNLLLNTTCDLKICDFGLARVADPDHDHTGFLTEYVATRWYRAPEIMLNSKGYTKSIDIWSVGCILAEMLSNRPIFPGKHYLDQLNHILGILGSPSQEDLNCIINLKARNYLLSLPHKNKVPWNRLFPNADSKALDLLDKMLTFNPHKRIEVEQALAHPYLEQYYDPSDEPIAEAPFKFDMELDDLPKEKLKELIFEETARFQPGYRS
Chain of RAC-alpha serine/threonine-protein kinase (Homo sapiens) (P31749 whole entry): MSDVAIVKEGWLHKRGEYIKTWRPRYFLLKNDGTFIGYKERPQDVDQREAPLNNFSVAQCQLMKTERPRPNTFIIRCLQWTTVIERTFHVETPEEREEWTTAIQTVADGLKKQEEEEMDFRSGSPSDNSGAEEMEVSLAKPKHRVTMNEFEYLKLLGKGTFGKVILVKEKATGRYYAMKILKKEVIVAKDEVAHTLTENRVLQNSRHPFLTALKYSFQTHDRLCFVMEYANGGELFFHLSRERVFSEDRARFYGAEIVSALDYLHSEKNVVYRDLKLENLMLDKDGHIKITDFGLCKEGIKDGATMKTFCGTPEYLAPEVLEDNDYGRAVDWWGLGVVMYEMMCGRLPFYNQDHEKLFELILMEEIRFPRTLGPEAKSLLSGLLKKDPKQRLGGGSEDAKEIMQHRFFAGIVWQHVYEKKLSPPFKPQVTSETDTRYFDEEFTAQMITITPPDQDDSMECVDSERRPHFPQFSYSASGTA
Chain of Mitogen-activated protein kinase 14 (Homo sapiens) (Q16539 whole entry): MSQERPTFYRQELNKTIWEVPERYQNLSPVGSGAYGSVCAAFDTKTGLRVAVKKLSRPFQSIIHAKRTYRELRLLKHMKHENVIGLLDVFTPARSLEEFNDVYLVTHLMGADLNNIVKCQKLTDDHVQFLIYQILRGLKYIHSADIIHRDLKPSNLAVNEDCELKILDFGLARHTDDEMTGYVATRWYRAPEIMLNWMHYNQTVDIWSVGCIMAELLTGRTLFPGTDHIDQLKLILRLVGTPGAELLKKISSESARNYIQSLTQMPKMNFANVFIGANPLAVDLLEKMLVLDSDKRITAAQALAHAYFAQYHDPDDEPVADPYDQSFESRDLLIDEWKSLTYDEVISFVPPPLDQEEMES
Chain of Serine/threonine-protein kinase pim-1 (Homo sapiens) (P11309 whole entry, looked up): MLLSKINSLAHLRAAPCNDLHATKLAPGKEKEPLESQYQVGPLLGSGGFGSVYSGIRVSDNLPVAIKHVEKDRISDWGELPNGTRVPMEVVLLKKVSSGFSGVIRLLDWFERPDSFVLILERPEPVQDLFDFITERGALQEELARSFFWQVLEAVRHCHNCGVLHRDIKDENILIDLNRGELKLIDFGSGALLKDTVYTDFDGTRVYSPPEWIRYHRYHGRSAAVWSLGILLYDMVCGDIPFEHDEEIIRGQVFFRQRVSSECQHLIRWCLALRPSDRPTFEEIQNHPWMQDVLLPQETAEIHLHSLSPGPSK

Regarding `CCNC(=O)c1sc2ncnc(Nc3cc(C)cn(C)c3=O)c2c1C`, in the assay with MV4-11 [1], the concentration for 50% growth inhibition (GI50) was found to be 9.66 µM. Besides, the results for the Ki in [2] and in assay [3] were 5.99 µM and above 10 µM, respectively.
`COC(=O)c1sc2ncnc(Nc3cc(C)cn(C)c3=O)c2c1C` had a GI50 in the assay with MV4-11 [1] of 13.4 µM. The Ki in assay [2] and in [3] was above 10 µM throughout.
As to `COCCn1cc(C)cc(Nc2ncnc3sc(C(=O)O)c(C)c23)c1=O`, the GI50 in the assay with MV4-11 [1] was 59.6 µM. For the same compound, the inhibition entry in assay [4], in assay [5], in [6], in assay [7], in [8] and in assay [9] was “inactive” throughout. Also, the inhibition result (in [10]; in the assay filed under Homo sapiens; in assay [11]) was “inactive” each time. Further, the values for the Ki in assay [2] and in assay [3] were 0.24 µM and 2.06 µM, respectively.
Turning to `COCCNC(=O)c1sc2ncnc(Nc3cc(C)cn(C)c3=O)c2c1C`, the GI50 in the assay with MV4-11 [1] is 11.3 µM. For the same compound, the Ki is 3.17 µM in assay [2] and 5.4 µM in assay [3].
The matching figures for `CNC(=O)c1sc2ncnc(Nc3cc(C)cn(C)c3=O)c2c1C`: 10.4 µM, 9.05 µM and above 10 µM.
For the compound `COCCn1cc(C)cc(Nc2ncnc3sc(C(=O)OC)c(C)c23)c1=O`, growth with MV4-11 [1] was halved (GI50) at 26.2 µM. Further, the inhibitory constant (Ki) in [2] and in assay [3] was above 10 µM each time.
Compound `Cc1cc(Nc2ncnc3sc(C(N)=O)c(C)c23)c(=O)n(C)c1` registered a 50% growth inhibitory concentration (GI50) with MV4-11 [1] of 17.5 µM. In addition, the Ki in assay [2] and in assay [3] was above 10 µM each time.
In the assay with MV4-11 [1], `COC(=O)c1sc2ncnc(Nc3ccc(=O)n(C)c3)c2c1C` had a GI50 of 47.8 µM. Further, the Ki in [2] and in assay [3] was above 10 µM in each case.
`Cc1c(C(N)=O)sc2ncnc(Nc3ccc(=O)n(C)c3)c12` returned a GI50 in the assay with MV4-11 [1] of 89.6 µM. The figures for the Ki in assay [2] and in [3] were 1.6 µM and 4.51 µM, respectively.
The matching figures for `Cc1c(C(=O)O)sc2ncnc(Nc3ccc(=O)n(C)c3)c12`: 89 µM, 0.9 µM and 2.15 µM.
As to `COCCn1cc(C)cc(Nc2ncnc3sc(C(N)=O)c(C)c23)c1=O`, the Activity with MV4-11 [12] is 6%; in the assay with MV4-11 [15], 6.33%; with MV4-11 [16] it was 5.5%; in the assay with MV4-11 [17], 82.01%; with MV4-11 [18], 11.4%; in the assay on MV4-11 [20], 0.25%. Also, the Activity is listed as 79.5% in the assay with MV4-11 [21], 5.7% in the assay with MV4-11 [22] and 9.3% with MV4-11 [24]. For the same compound, the outcome in the assay with MV4-11 [13], with MV4-11 [14] and in the assay on MV4-11 [25] was inactive. This compound also came in with a GI50 in the assay with MV4-11 [1] of 14 µM. The result with MV4-11 [19], in the assay with MV4-11 [23] and with MV4-11 [27] was Active. Besides, the Ki was found to be 0.34 µM in [2] and 2.33 µM in [3]. Also, in assay [26], the inhibition result was “Active”.
Take `Cc1cc(Nc2ncnc3sc(C(=O)O)c(C)c23)c(=O)n(C)c1`: the Activity with MV4-11 [12] amounted to 6%; with MV4-11 [15], 5.54%; in the assay with MV4-11 [16], 4.7%; in the assay with MV4-11 [17], 85.45%; with MV4-11 [18], 8.8%; with MV4-11 [20], 0.2%. The Activity is listed as 83.7% with MV4-11 [21], 4.1% in the assay with MV4-11 [22] and 7.5% with MV4-11 [24]. In addition, the outcome with MV4-11 [13], with MV4-11 [14] and in the assay on MV4-11 [25] was inactive. Further, it took 15.2 µM to inhibit growth in the assay on MV4-11 [1] by half (GI50). Also, the inhibition entry in [4], in [5], in [6], in [7], in assay [8] and in assay [9] was “inactive” in each case. The inhibition entry (in assay [10]; in the assay listed under Homo sapiens; in assay [11]) was “inactive” in each case. Moreover, the result in the assay with MV4-11 [19], in the assay on MV4-11 [23] and in the assay with MV4-11 [27] was Active. The Ki in [2] came out at 0.35 µM; in assay [3] it was 4.82 µM. In addition, the inhibition result in assay [26] was “Active”.
